# Key:
# [1] = Toxicity in male Wistar rat assessed as creatinine level at 400 mg/kg, po after 28 days (reference value: 0.61 +/- 0.04 mg/dl); type: organism-based; conditions: in vivo, 672 h, time 28 day
# [2] = Toxicity in female Wistar rat assessed as ALT level at 200 mg/kg, po after 28 days (reference value: 21.28 +/- 2.31 U/L); type: organism-based; conditions: in vivo, 672 h, time 28 day
# [3] = Toxicity in male Wistar rat assessed as glucose level at 400 mg/kg, po after 28 days (reference value: 89.02 +/- 13.41 mg/dl); type: organism-based; conditions: in vivo, 672 h, time 28 day
# [4] = Toxicity in male Wistar rat assessed as ALP level at 100 mg/kg, po after 28 days (reference value: 174.77 +/- 25.42 U/L); type: organism-based; conditions: in vivo, 672 h, time 28 day
# [5] = Toxicity in male Wistar rat assessed as ratio of adrenals to body weight at 200 mg/kg, po after 28 days (reference value: 0.020 +/- 0.003); type: organism-based; conditions: in vivo, 672 h, time 28 day
# [6] = Toxicity in female Wistar rat assessed as ratio of adrenals to body weight at 100 mg/kg, po after 28 days (reference value: 0.045 +/- 0.007); type: organism-based; conditions: in vivo, 672 h, time 28 day
# [7] = Toxicity in female Wistar rat assessed as ratio of heart to body weight at 100 mg/kg, po after 28 days (reference value: 0.38 +/- 0.037); type: organism-based; conditions: in vivo, 672 h, time 28 day
# [8] = Toxicity in male Wistar rat assessed as ratio of thymus to body weight at 400 mg/kg, po after 28 days (reference value: 0.148 +/- 0.023); type: organism-based; conditions: in vivo, 672 h, time 28 day
# [9] = Toxicity in female Wistar rat assessed as urea level at 400 mg/kg, po after 28 days (reference value: 48.09 +/- 5.3 mg/dl); type: organism-based; conditions: in vivo, 672 h, time 28 day
# [10] = Toxicity in male Wistar rat assessed as albumin level at 200 mg/kg, po after 28 days (reference value: 3.56 +/- 0.08 g.dl); type: organism-based; conditions: in vivo, 672 h, time 28 day
# [11] = Toxicity in female Wistar rat assessed as reduction in body weight at 100 to 400 mg/kg, po after 28 days; type: organism-based; conditions: in vivo, 672 h, dose 100-400 mg/kg, time 28 day
# How it was run: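 Repeated-dose oral toxicity by gavage in Wistar rats, 10 males and 10 females per group, given 100, 200 or 400 mg/kg once daily for 28 days. Endpoints were clinical signs, mortality, neurobehaviour, food intake, ophthalmic examination and body weight. Animals were sacrificed on day 29 for blood biochemistry, organ-to-body weight ratios and histopathology.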
# [12] = Toxicity in female Wistar rat assessed as ratio of brain to body weight at 200 mg/kg, po after 28 days (reference value: 1.1 +/- 0.078); type: organism-based; conditions: in vivo, 672 h, time 28 day
# [13] = Toxicity in female Wistar rat assessed as creatinine level at 200 mg/kg, po after 28 days (reference value: 0.6 +/- 0.04 mg/dl); type: organism-based; conditions: in vivo, 672 h, time 28 day
# [14] = Toxicity in male Wistar rat assessed as ALT level at 100 mg/kg, po after 28 days (reference value: 30.47 +/- 2.63 U/L); type: organism-based; conditions: in vivo, 672 h, time 28 day
# [15] = Toxicity in male Wistar rat assessed as ratio of heart to body weight at 400 mg/kg, po after 28 days (reference value: 0.333 +/- 0.036); type: organism-based; conditions: in vivo, 672 h, time 28 day
# [16] = Toxicity in female Wistar rat assessed as albumin level at 400 mg/kg, po after 28 days (reference value: 3.57 +/- 0.14 g.dl); type: organism-based; conditions: in vivo, 672 h, time 28 day
# [17] = Toxicity in female Wistar rat assessed as ALP level at 400 mg/kg, po after 28 days (reference value: 100.14 +/- 21.98 U/L); type: organism-based; conditions: in vivo, 672 h, time 28 day
# [18] = Toxicity in female Wistar rat assessed as ratio of ovaries to body weight at 400 mg/kg, po after 28 days (reference value: 0.091 +/- 0.009); type: organism-based; conditions: in vivo, 672 h, time 28 day
# [19] = Toxicity in male Wistar rat assessed as ratio of adrenals to body weight at 100 mg/kg, po after 28 days (reference value: 0.020 +/- 0.003); type: organism-based; conditions: in vivo, 672 h, time 28 day
# [20] = target: T1, Glucose-dependent insulinotropic receptor (Homo sapiens) (UniProt Q8TDV5); assay: Agonist activity at human GPR119 stably transfected in CHO-K1 cells assessed as increase in cAMP stimulation after 1 hr by enzyme immunoassay relative to AR231453; type: functional, cell-based; conditions: filed as agonist
# T1 sequence (whole entry): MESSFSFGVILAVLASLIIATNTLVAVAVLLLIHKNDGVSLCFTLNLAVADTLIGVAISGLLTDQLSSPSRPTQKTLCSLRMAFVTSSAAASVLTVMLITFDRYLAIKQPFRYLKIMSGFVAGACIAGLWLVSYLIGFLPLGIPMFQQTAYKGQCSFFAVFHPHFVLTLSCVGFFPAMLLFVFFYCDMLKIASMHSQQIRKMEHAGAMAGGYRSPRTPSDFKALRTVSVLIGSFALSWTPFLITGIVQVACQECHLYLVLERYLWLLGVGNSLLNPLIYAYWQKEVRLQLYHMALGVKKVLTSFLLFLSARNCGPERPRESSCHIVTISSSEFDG
# [21] = Toxicity in female Wistar rat assessed as ratio of liver to body weight at 200 mg/kg, po after 28 days (reference value: 3.219 +/- 0.221); type: organism-based; conditions: in vivo, 672 h, time 28 day
# [22] = Toxicity in female Wistar rat assessed as ratio of spleen to body weight at 200 mg/kg, po after 28 days (reference value: 0.244 +/- 0.032); type: organism-based; conditions: in vivo, 672 h, time 28 day
# [23] = Toxicity in male Wistar rat assessed as ratio of brain to body weight at 200 mg/kg, po after 28 days (reference value: 0.766 +/- 0.038); type: organism-based; conditions: in vivo, 672 h, time 28 day
# Mus musculus = assay: Antidiabetic activity in db/db mouse assessed as reduction in blood glucose level at 50 mg/kg, po pretreated for 30 mins followed by glucose-stimulation and measured up to 120 mins by OGTT method relative to control; type: functional; parameters: scale not given: the % may be the effect or the level left; conditions: 0.5 h
# How it was run: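 db/db mice aged 5–7 weeks were fasted and grouped by fasting serum glucose. Single oral dose of 50 mg/kg; 30 min later basal bleed and oral glucose 2 g/kg. Serum glucose taken at 30, 60 and 120 min. AUC glucose excursion computed against a no-glucose water group and expressed as % reduction vs vehicle; mean ± s.e.m.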
# [24] = Cmax in Sprague-Dawley rat at 25 mg/kg, po up to 24 hrs; type: ADME, organism-based; parameters: route oral, dose 25 mg/kg, time <=24; conditions: in vivo
# How it was run: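 Male SD rats fasted overnight, water ad libitum, fed 4 h after dosing. Single oral gavage of 25 mg/kg as a homogeneous suspension in 0.5% Tween 80 in 0.5% Na-CMC. Blood drawn into Na-heparin tubes at 0.25, 0.5, 1, 2, 4, 6, 8 and 24 h; plasma stored at -70°C. Parameters by non-compartmental analysis, with C0 taken as zero and BLQ samples set to zero.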
# [25] = Toxicity in male Wistar rat assessed as glucose level at 100 mg/kg, po after 28 days (reference value: 89.02 +/- 13.41 mg/dl); type: organism-based; conditions: in vivo, 672 h, time 28 day
compound,measurement,setting,value
Cc1c(Oc2cccc(/C=C3\SC(=O)NC3=O)c2)ncnc1OC1CCN(C(=O)OC(C)(C)C)CC1,Activity,[1],0.57 mg/dL
same,Activity,[2],22.2 U/L
same,Activity,[3],82.17 mg/dL
same,Activity,[4],152.22 U/L
same,Ratio,[5],0.023
same,Ratio,[6],0.046
same,Ratio,[7],0.41
same,Ratio,[8],0.196
same,Activity,[9],43.2 mg/dL
same,Activity,[10],3.61 g/dL
same,Activity,[11],Non-Toxic
same,Ratio,[12],1.114
same,Activity,[13],0.66 mg/dL
same,Activity,[14],28.9 U/L
same,Ratio,[15],0.338
same,Activity,[16],3.57 g/dL
same,Activity,[17],100.97 U/L
same,Ratio,[18],0.081
same,Ratio,[19],0.023
same,Emax,[20],160%
same,Ratio,[21],3.285
same,Ratio,[22],0.242
same,Ratio,[23],0.824
same,Activity,Mus musculus,69.1%
same,Cmax,[24],4960 ng/mL
same,Activity,[25],87.56 mg/dL
